Results on one protein are retold here after ChEMBL document CHEMBL1156792, “Application of the dipeptidyl peptidase IV (DPPIV/CD26) based prodrug approach to different amine-containing drugs” (J Med Chem, 2010).

Substrate in series [1]: CC(C)[C@H](N)C(=O)N1CCC[C@H]1C(=O)N[C@H](C(=O)N1CCC[C@H]1C(=O)Nc1ncnc2c1ncn2[C@@H]1O[C@H](CO)[C@@H](O)[C@@H]1O)C(C)C
The series can be described thus: (§1) Activity of human recombinant CD26 assessed as hydrolysis. Summed up: (§2)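 Human recombinant CD26 (Sf9-expressed) was incubated with prodrug at several levels (2–50 μM, or 50–1000 μM for the AspPro conjugate). Hydrolysis was quantified by RP-8 HPLC at 15, 30 and 45 min. Km and Vmax were calculated at each time point and averaged over the three, with at least two to three independent experiments.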

Substrate in series [2]: CC(C)[C@H](N)C(=O)N1CCC[C@H]1C(=O)Nc1ccc2ncccc2c1
The series is described as §1. In outline:
as §2

Substrate in series [3]: COc1cccc2c1C(=O)c1c(O)c3c(c(O)c1C2=O)C[C@@](O)(C(=O)CO)C[C@@H]3O[C@H]1C[C@H](NC(=O)[C@@H]2CCCN2C(=O)[C@@H](N)C(C)C)[C@H](O)[C@H](C)O1
The description is as §1. Summed up:
as §2

Substrate in series [4]: N[C@@H](CC(=O)O)C(=O)N1CCC[C@H]1C(=O)Nc1ccc2ncccc2c1
Described as §1. Summed up: as §2

B1: Dipeptidyl peptidase 4 (Homo sapiens), P27487 (protein)
chain: MKTPWKVLLGLLGAAALVTIITVPVVLLNKGTDDATADSRKTYTLTDYLKNTYRLKLYSLRWISDHEYLYKQENNILVFNAEYGNSSVFLENSTFDEFGHSINDYSISPDGQFILLEYNYVKQWRHSYTASYDIYDLNKRQLITEERIPNNTQWVTWSPVGHKLAYVWNNDIYVKIEPNLPSYRITWTGKEDIIYNGITDWVYEEEVFSAYSALWWSPNGTFLAYAQFNDTEVPLIEYSFYSDESLQYPKTVRVPYPKAGAVNPTVKFFVVNTDSLSSVTNATSIQITAPASMLIGDHYLCDVTWATQERISLQWLRRIQNYSVMDICDYDESSGRWNCLVARQHIEMSTTGWVGRFRPSEPHFTLDGNSFYKIISNEEGYRHICYFQIDKKDCTFITKGTWEVIGIEALTSDYLYYISNEYKGMPGGRNLYKIQLSDYTKVTCLSCELNPERCQYYSVSFSKEAKYYQLRCSGPGLPLYTLHSSVNDKGLRVLEDNSALDKMLQNVQMPSKKLDFIILNETKFWYQMILPPHFDKSKKYPLLLDVYAGPCSQKADTVFRLNWATYLASTENIIVASFDGRGSGYQGDKIMHAINRRLGTFEVEDQIEAARQFSKMGFVDNKRIAIWGWSYGGYVTSMVLGSGSGVFKCGIAVAPVSRWEYYDSVYTERYMGLPTPEDNLDHYRNSTVMSRAENFKQVEYLLIHGTADDNVHFQQSAQISKALVDVGVDFQAMWYTDEDHGIASSTAHQHIYTHMSHFIKQCFSLP
For the protein B1, the Km in series [1] was determined as 56 µM; in series [2] it was 25 µM; in series [3] it was 15 µM; in series [4], 524 µM. Further, the Vmax (nmol/hr/microg) is 10 in series [1], 32 in series [2], 30 in series [3] and 70 in series [4].
